Experimental data published in ChEMBL document CHEMBL2380301, “Chemotherapy of leishmaniasis. Part XII: design, synthesis and bioevaluation of novel triazole integrated phenyl heteroterpenoids as antileishmanial agents” (Bioorg Med Chem Lett, 2013).

What was measured:
[1] = Cytotoxicity against african green monkey Vero cells after 72 hrs by MTT assay; type: cell-based; details: chlorocebus sabaeus
In short: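 Vero monkey kidney […] were exposed to compounds for 72 h, and viable cells were detected with MTT by a modified Mosmann method. CC50 is the mean of two independent experiments.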

[2] = Selectivity index, ratio of CC50 for african green monkey Vero cells to IC50 for amastigotes of Leishmania donovani; type: functional
In short: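 Ratio of CC50 on Vero cells (72 h MTT) to IC50 on intramacrophage L. donovani amastigotes in luciferase-expressing J-774A.1 infections (72 h). Both values are means of two independent experiments.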

[3] = system: Leishmania donovani; assay: Antileishmanial activity against amastigotes of Leishmania donovani assessed as inhibition of parasite growth after 72 hrs by luciferase reporter assay; type: functional, organism-based
In short: (§1)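 J-774A.1 murine macrophages (4 × 10³/well) were seeded and grown 24 h, then infected with luciferase-transfected L. donovani promastigotes (4 × 10⁴/well) that transformed intracellularly into amastigotes. Compounds at […] were added for 72 h. After supernatant removal, cells were taken up in PBS with Steady-Glo and luminescence read. Inhibition was calculated against untreated controls. IC50 is the mean of two independent experiments.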

[4] = system: Leishmania donovani; assay: Antileishmanial activity against amastigotes of Leishmania donovani assessed as inhibition of parasite growth at 40 uM after 72 hrs by luciferase reporter assay; type: functional; in short: as §1
[5] = system: Leishmania donovani; assay: Antileishmanial activity against Leishmania donovani infected in golden hamster assessed as inhibition of parasite multiplication at 50 mg/kg, ip qd for 5 days measured on day 7; type: functional; details: route intraperitoneal
In short: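 Inbred golden hamsters of either sex, 40–45 g, infected intracardiacally with 1 × 10⁷ L. donovani amastigotes per animal. Dosing was 50 mg/kg ip for 5 days. Biopsies were taken on day 7 after the last dose and amastigotes counted by Giemsa staining. Counts were compared between treated and untreated animals and with the initial count in treated animals, and expressed as per cent inhibition.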

SMILES: CC1=C(/C=C/C(=O)/C=C/c2ccc(-n3cncn3)cc2)C(C)(C)CCC1
- CC50 at 72 h [1]: 72.4 µM
- Ratio CC50/IC50 [2]: 5
- IC50 [3]: 15.3 µM
- inhibition at 40 µM [4]: 100%

SMILES: CC1=C(/C=C/C2=NN(c3ccccc3)C(c3ccc(-n4cncn4)cc3)C2)C(C)(C)CCC1 (centres undefined)
- CC50 at 72 h [1]: 112 µM
- inhibition in vivo at 50 mg/kg [5]: 79%
- Ratio CC50/IC50 [2]: 18
- IC50 [3]: 6.4 µM
- inhibition at 40 µM [4]: 100%

SMILES: CC1=C(/C=C/C2=NN(c3ccc(F)cc3)C(c3ccc(-n4cncn4)cc3)C2)C(C)(C)CCC1 (centres undefined)
- CC50 at 72 h [1]: 58.6 µM
- Ratio CC50/IC50 [2]: 5
- IC50 [3]: 12.4 µM
- inhibition at 40 µM [4]: 98.7%

SMILES: CC1=CCCC(C)(C)C1/C=C/C(=O)/C=C/c1ccc(-n2cncn2)cc1 (centres undefined)
- CC50 at 72 h [1]: 38.5 µM
- Ratio CC50/IC50 [2]: 3
- IC50 [3]: 11.6 µM
- inhibition at 40 µM [4]: 98.2%

SMILES: CC1=CCCC(C)(C)C1/C=C/C1=NN(c2ccccc2)C(c2ccc(-n3cncn3)cc2)C1 (centres undefined)
- CC50 at 72 h [1]: 296 µM
- inhibition in vivo at 50 mg/kg [5]: 58%
- Ratio CC50/IC50 [2]: 32
- IC50 [3]: 9.2 µM
- inhibition at 40 µM [4]: 98%

SMILES: CC1=CCCC(C)(C)C1/C=C/C1=NN(c2ccc(F)cc2)C(c2ccc(-n3cncn3)cc2)C1 (centres undefined)
- CC50 at 72 h [1]: 72.2 µM
- Ratio CC50/IC50 [2]: 4
- IC50 [3]: 16.9 µM
- inhibition at 40 µM [4]: 90.5%

SMILES: Clc1ccc(COC(Cn2ccnc2)c2ccc(Cl)cc2Cl)c(Cl)c1 (centres undefined) [MICONAZOLE]
- CC50 at 72 h [1]: 37.4 µM
- Ratio CC50/IC50 [2]: 7
- IC50 [3]: 5.4 µM
- inhibition at 40 µM [4]: 100%

SMILES: CCCCCCCCCCCCCCCCOP(=O)([O-])OCC[N+](C)(C)C [MILTEFOSINE]
- CC50 at 72 h [1]: 54.7 µM
- Ratio CC50/IC50 [2]: 6
- IC50 [3]: 8.6 µM
- inhibition at 40 µM [4]: 100%
